hERG rescue: hERG rescue from dofetilide block, primary screen, cell-based, CHO-hERG, FluxOR thallium flux, dofetilide IC70; dofetilide IC70 present; AID 1511, 2009; Voltage-gated inwardly rectifying potassium channel KCNH2 (Homo sapiens), Q12809; 310,000 tested, 0.51% active; activation (rescue from dofetilide block), less the hit threshold, % at 10 µM;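 active = activation above the mean of controls blocked by dofetilide plus 5 SD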;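 note: thallium influx through hERG after potassium depolarization seen as dye fluorescence rise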
KCNK3 inh: human KCNK3 channel inhibitors, primary screen, CHO cells, FluxOR thallium flux, B-score; FluxOR fluorescence; stronger effect = lower value; B-score at 10 µM; 340,000 tested, 0.84% active; AID 602410, 2012;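 active = B-score under library mean minus 4 SD, starting fluorescence ratio at most library mean plus 5 SD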;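 note: more negative B-score means stronger inhibition of thallium flux through KCNK3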
KCNK9 block: KCNK9 potassium channel inhibitors, primary screen, HEK293 cells, thallium flux; 310,000 tested, 1.2% active; B-score at 10 µM; AID 488922, 2010; FluxOR thallium flux fluorescence; stronger effect = lower value; Potassium channel subfamily K member 9 (Homo sapiens), Q9NPC2;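 active = ratio B-score over 3 SD below the library mean, with starting fluorescence within 5 SD of its mean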;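 note: negative B-score means less thallium flux so channel inhibition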
KCNQ1 act: potentiators or activators of KCNQ1 channel, primary screen, cell-based, thallium flux, high-throughput; Potassium voltage-gated channel subfamily KQT member 1 (Homo sapiens), P51787; CHO-K1 KCNQ1, thallium flux FluxOR fluorescence; stronger effect = higher value; B-score at 10 µM; 310,000 tested, 0.35% active;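 active = fluorescence ratio B-score, a plate-corrected score, at least three library SD, with initial intensity B-score within 5 SD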
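Material: CHO-K1 cells stably expressing KCNQ1. Medium: assay buffer for compound exposure, DMSO matched across wells. Reagent: K+/Tl+ depolarizing stimulus. Compound dosing: single-concentration screen. Times: 37 °C overnight plating, 90-min dark dye load, 20-min compound pretreatment. Technique: FluxOR Tl+ flux fluorescence.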
KCNQ1 block: inhibitors of human KCNQ1 channel, primary screen, cell-based, thallium flux, high-throughput. B-score at 10 µM. Potassium voltage-gated channel subfamily KQT member 1 (Homo sapiens), P51787. 310,000 tested, 1.3% active. CHO-K1 KCNQ1, FluxOR thallium flux fluorescence; stronger effect = higher value;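 active = compounds whose thallium flux B-score, printed positive for inhibition, exceeds three library SD while starting fluorescence stays within three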;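 note: channel opened by potassium depolarization with thallium stimulus after 20 min compound exposure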
Kir21 block: inhibitors of mouse Kir2.1 inward-rectifier potassium channel | Inward rectifier potassium channel 2 (Mus musculus), P35561 | HEK293-Kir2.1, FluxOR thallium flux fluorescence; stronger effect = lower value | B-score at 10 µM | 310,000 tested, 0.85% active;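 active = fluorescence ratio B-score at or below minus 3 SD of library scores, with starting-brightness B-score within 2 SD, cut at about -4.2 in these data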;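 note: channel flux triggered by added potassium and thallium sulfate stimulus; B-score of peak minus minimum fluorescence over baseline after thallium stimulus; more negative B-score means stronger Kir2.1 block with less thallium influx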
Target sequence (P35561 whole entry, looked up): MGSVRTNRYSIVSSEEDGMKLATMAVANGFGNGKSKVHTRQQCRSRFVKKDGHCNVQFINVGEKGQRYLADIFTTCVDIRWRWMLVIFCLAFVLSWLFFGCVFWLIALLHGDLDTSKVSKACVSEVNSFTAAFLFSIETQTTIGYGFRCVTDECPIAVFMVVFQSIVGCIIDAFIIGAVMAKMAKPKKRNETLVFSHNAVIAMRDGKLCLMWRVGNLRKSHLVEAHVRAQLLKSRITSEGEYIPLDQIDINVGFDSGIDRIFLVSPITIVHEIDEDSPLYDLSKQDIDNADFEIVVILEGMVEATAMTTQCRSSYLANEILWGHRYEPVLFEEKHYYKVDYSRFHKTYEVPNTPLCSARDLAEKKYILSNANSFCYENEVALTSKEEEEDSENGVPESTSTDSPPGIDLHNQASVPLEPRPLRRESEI
Numbers without * were called inactive; i = inactive; / = no result shown. This is a sample that favours compounds with a hit; in the whole collection about 3.7% have one here.

SMILES	hERG rescue	KCNK3 inh	KCNK9 block	KCNQ1 act	KCNQ1 block	Kir21 block
CN(C)C(=O)c1c2c(nc3ccccc13)CCCC2	8.1*	i	i	i	i	-0.81
CCN(C(=O)COC(=O)/C=C/c1c(C)nn(Cc2ccc(C)cc2)c1C)C1CCS(=O)(=O)C1 (stereo unspecified)	-14	i	i	i	i	0.14
COc1ccccc1C1CN(c2ccc(F)cc2F)N=C1c1cccs1 (stereo unspecified)	-4	i	-7.4*	i	i	-0.27
CC1(C)N=C(N)NC(Nc2cccc(Br)c2)=N1	-6	i	i	9*	i	0.07
O=c1c(-c2ccccc2)[n+]([O-])c2ccccc2n1O	13*	i	i	i	i	-0.13
C=CCCC(=O)N1CCCC(Cc2cccc(Cl)c2)(C(=O)OCC)C1 (stereo unspecified)	-7	i	i	i	i	-0.61
Cc1cc(OC(C)C(=O)N(Cc2ccco2)C2CCS(=O)(=O)C2)cc(C)c1Cl (stereo unspecified)	-6	i	i	i	i	1.7
CN(C)CCNC(=O)/C(=C/c1ccc(-c2cccc(Cl)c2)o1)NC(=O)c1ccccc1	-19	i	i	i	i	-4.6*
O=C(NC(=S)Nc1ccccn1)c1cc(-c2ccccc2)nc2ccccc12	4	i	i	8*	i	1.6
CCCN1C=CC(=C/C=C(\C#N)C(=O)OCC)C=C1	-30	/	i	i	12*	-6.4
N#C/C(=C\c1ccc(-c2ccccc2Cl)o1)C(=O)Nc1nc2ccccc2s1	10*	i	i	i	i	0.5
CC1=C(C)C(=O)C(CCCCC#CCCCC#CCO)=C(C)C1=O	-17	-14*	i	i	i	-1.4
Cc1onc(-c2ccccc2Cl)c1C(=O)NCc1cccnc1	-6	i	i	i	i	0.74
Cc1cc(C)c2sc(N(CCN(C)C)C(=O)c3ccc4ccccc4c3)nc2c1	-16	i	i	i	i	0.94
Cc1cccc(-c2nnc(-c3cccc4ccccc34)o2)c1	/	-9.5*	/	/	/	/
S=C1NCCc2ccc(Cl)cc2C1c1ccccc1 (stereo unspecified)	/	-10*	/	/	/	/
CCOc1ccc(-n2cnc3sc(C)c(C)c3c2=O)cc1	5.6*	i	i	i	i	-0.06
CCC(C)(C)NC(=O)CN(Cc1ccccc1)C(=O)CCC(=O)Nc1nccs1	-14	i	i	i	i	-0.72
COc1ccc(/C=N/Nc2cc(C)nc3c(C)cccc23)cc1	-26	i	i	i	6*	-0.72
S=c1[nH]c(-c2ccccc2)cn1/N=C/c1cccc2ccccc12	69*	i	i	14*	i	1.4
Cc1nn(-c2ccccc2)c(C)c1/C=N/NC(=O)CSc1nnc(SCc2ccccc2Cl)s1	-13	i	i	i	6*	0.73
CCCc1cc(=O)n2[nH]cc(-c3ccc(Cl)cc3)c2n1	3	i	i	10*	i	-0.18
CN(c1ccccc1)S(=O)(=O)c1ccc(Cl)c(C(=O)Nc2nc3ccccc3[nH]2)c1	-6	i	-7.1*	i	i	-1.2
COC(CN1CCc2c(C)nc3c(C#N)cnn3c21)OC	6.3*	i	i	i	i	0.55
Cc1ccc(C(=O)N/C(=C\c2ccc(-c3ccc(Cl)cc3)o2)C(=O)NCCCN(C)C)cc1	-23	i	i	i	i	-5.3*
SMILES	hERG rescue	KCNK3 inh	KCNK9 block	KCNQ1 act	KCNQ1 block	Kir21 block
CCN(CC)C(=O)CSc1nc2c(sc(=S)n2-c2ccc(C)cc2C)c(=O)[nH]1	-8	i	i	i	i	0.76
O=C(Nc1cccc(Cl)c1N1CCCC1)c1cccc(-c2cc3ccccc3oc2=O)c1	-8	i	-7.1*	i	i	-1.8
CC(Oc1ccccc1)C(=O)N1CCCc2ccccc21 (stereo unspecified)	-9	i	i	i	i	-5.5*
O=c1c2cc(Br)ccc2nc(-c2ccc([N+](=O)[O-])cc2)n1O	16*	i	i	26*	i	0.35
C=C(C)C(=O)OCC(O)COc1ccc(C(C)(C)c2ccc(OCC(O)COC(=O)C(=C)C)cc2)cc1 (stereo unspecified)	-19	-12*	i	i	9*	0.17
COc1ccc2cc(C[C@@H]3CC[C@@H](CO)O3)ccc2c1	/	i	/	/	/	/
CC(=O)Nc1ccc(/C=N/N2C(=O)NC(C)(c3ccc(OC(F)F)cc3)C2=O)cc1 (stereo unspecified)	-10	i	i	34*	i	0.93
COCCNC(=O)/C(C#N)=C/c1ccc(N2CCOCC2)o1	-21	i	i	i	i	-6.7
Cc1c(/C=N/NC(=O)c2ccc(O)cc2)c2ccccn2c1C(=O)c1ccc(F)cc1	-7	i	i	i	i	0.05
Cc1ccc(S(=O)(=O)C(C)C(=O)c2ccc3c(c2)OCCO3)cc1 (stereo unspecified)	-16	i	i	i	i	-4.3*
O=C(N[C@@H](Cc1ccccc1)C(=O)OCc1ccccc1)c1nc[nH]c1C(=O)N1CCc2ccccc2C1	-8	i	i	i	6*	1.4
C=CCOC(=O)C1=C(C)N=C2SCCC(=O)N2C1c1ccc(OC(=O)c2ccco2)cc1 (stereo unspecified)	-5	i	i	i	i	-5*
COCCn1c(-c2ccc(OC)cc2)cnc1SCC(=O)Nc1ccc(OC)cc1OC	-6	i	i	i	6*	-0.93
Cc1cccc(OCC(=O)Nc2ccc(S(=O)(=O)Nc3onc(C)c3C)cc2)c1C	-12	i	i	i	i	1.4
CN(C)CCCn1cnc2c(c1=N)C(c1ccccc1)c1ccc3ccccc3c1O2 (stereo unspecified)	-17	i	i	i	i	-7.2*
CC(=O)c1ccccc1C(=O)N1CCCC(N2CCN(Cc3ccc4c(c3)OCO4)CC2)C1 (stereo unspecified)	-3	i	i	i	i	-0.22
Cc1cc(=O)oc2cc(NC(=O)CN3C(=O)NC(C)(c4ccccc4)C3=O)ccc12 (stereo unspecified)	-3	i	i	i	i	-0.04
COc1cc(NCCCn2cnc(C(=O)Nc3ccc(C)c(C)c3)n2)cc(OC)c1OC	/	i	/	/	/	/
